Measurements reported in ChEMBL document CHEMBL4350961, “Discovery of Pyrrolo[3,2- d]pyrimidin-4-one Derivatives as a New Class of Potent and Cell-Active Inhibitors of P300/CBP-Associated Factor Bromodomain” (J Med Chem, 2019).
Activity calls are given as the source filed them.

Columns and labels:
[1] = system: RAC-gamma serine/threonine-protein kinase (Homo sapiens), Q9Y243 [S472D]; test: Inhibition of recombinant full-length human PKBgamma S472D mutant (117 to end residues) at 10 uM using GRPRTSSFAEGKK as substrate measured after 40 mins in presence of [gamma33P]ATP by scintillation counting method
Chain of RAC-gamma serine/threonine-protein kinase (Homo sapiens), Q9Y243 [S472D] (Q9Y243 whole entry S472D): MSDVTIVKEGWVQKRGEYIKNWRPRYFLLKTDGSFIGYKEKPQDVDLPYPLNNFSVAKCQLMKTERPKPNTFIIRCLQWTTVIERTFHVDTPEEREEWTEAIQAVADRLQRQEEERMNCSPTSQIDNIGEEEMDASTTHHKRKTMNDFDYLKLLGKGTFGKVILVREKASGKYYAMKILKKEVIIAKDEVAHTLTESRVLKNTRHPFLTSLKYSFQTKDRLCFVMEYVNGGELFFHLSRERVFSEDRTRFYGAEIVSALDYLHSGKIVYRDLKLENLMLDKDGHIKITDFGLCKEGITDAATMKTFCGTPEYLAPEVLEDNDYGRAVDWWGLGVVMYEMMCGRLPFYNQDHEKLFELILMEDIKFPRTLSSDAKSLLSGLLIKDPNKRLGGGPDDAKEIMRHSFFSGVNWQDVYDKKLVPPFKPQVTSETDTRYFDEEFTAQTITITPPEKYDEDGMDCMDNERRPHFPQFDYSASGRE

[2] = biological target: Serine/threonine-protein kinase PAK 4 (Homo sapiens) (UniProt O96013); test: Inhibition of recombinant human PAK4 (295 to end residues) at 10 uM using myelin basic protein as substrate measured after 40 mins in presence of [gamma33P]ATP by scintillation counting method
[3] = biological target: Receptor-interacting serine/threonine-protein kinase 2 (Homo sapiens) (UniProt O43353); test: Inhibition of human RIPK2 (1 to 299 residues) using myelin basic protein as substrate measured after 120 mins in presence of [gamma33P]ATP by scintillation counting method
Summary of the method: (§1)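 Kinase panel of 422 kinases screened by Eurofins KinaseProfiler at a single test-compound concentration of 10 µM.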

[4] = biological target: Tyrosine-protein kinase ABL1 (Homo sapiens) (UniProt P00519); test: Inhibition of recombinant human ABL (27 to end residues) at 10 uM using EAIYAAPFAKKK as substrate measured after 40 mins in presence of [gamma33P]ATP by scintillation counting method
[5] = biological target: Bromodomain-containing protein 2 (Homo sapiens) (UniProt P25440); test: Binding affinity to human partial length BRD2 bromodomain 2 isoform 1 (E348 to D455 residues) expressed in bacterial expression system at 1 uM by BROMOscan assay
Summary of the method: (§2)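 BROMOscan bromodomain cross-screen run by an outside service, compound at 1 µM against 32 recombinant bromodomains. Binding given as percent of control.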

[6] = biological target: Tyrosine-protein kinase Fes/Fps (Homo sapiens) (UniProt P07332); test: Inhibition of recombinant human FES (2 to end residues) at 10 uM using poly(Glu, Tyr) 4:1 as substrate measured after 40 mins in presence of [gamma33P]ATP by scintillation counting method
Mus musculus = organism: Mus musculus; test: Inhibition of recombinant full-length mouse PI3K p110beta/p85beta R123L mutant at 10 uM using phosphatidylinositol-4, 5-bisphosphate as substrate measured after 40 mins by HTRF assay
[7] = biological target: Serine/threonine-protein kinase WNK3 (Homo sapiens) (UniProt Q9BYP7); test: Inhibition of human WNK3 (1 to 434 residues) using myelin basic protein as substrate measured after 40 mins in presence of [gamma33P]ATP by scintillation counting method
Chain of Serine/threonine-protein kinase WNK3 (Homo sapiens) (Q9BYP7 whole entry, the tested form may be a part): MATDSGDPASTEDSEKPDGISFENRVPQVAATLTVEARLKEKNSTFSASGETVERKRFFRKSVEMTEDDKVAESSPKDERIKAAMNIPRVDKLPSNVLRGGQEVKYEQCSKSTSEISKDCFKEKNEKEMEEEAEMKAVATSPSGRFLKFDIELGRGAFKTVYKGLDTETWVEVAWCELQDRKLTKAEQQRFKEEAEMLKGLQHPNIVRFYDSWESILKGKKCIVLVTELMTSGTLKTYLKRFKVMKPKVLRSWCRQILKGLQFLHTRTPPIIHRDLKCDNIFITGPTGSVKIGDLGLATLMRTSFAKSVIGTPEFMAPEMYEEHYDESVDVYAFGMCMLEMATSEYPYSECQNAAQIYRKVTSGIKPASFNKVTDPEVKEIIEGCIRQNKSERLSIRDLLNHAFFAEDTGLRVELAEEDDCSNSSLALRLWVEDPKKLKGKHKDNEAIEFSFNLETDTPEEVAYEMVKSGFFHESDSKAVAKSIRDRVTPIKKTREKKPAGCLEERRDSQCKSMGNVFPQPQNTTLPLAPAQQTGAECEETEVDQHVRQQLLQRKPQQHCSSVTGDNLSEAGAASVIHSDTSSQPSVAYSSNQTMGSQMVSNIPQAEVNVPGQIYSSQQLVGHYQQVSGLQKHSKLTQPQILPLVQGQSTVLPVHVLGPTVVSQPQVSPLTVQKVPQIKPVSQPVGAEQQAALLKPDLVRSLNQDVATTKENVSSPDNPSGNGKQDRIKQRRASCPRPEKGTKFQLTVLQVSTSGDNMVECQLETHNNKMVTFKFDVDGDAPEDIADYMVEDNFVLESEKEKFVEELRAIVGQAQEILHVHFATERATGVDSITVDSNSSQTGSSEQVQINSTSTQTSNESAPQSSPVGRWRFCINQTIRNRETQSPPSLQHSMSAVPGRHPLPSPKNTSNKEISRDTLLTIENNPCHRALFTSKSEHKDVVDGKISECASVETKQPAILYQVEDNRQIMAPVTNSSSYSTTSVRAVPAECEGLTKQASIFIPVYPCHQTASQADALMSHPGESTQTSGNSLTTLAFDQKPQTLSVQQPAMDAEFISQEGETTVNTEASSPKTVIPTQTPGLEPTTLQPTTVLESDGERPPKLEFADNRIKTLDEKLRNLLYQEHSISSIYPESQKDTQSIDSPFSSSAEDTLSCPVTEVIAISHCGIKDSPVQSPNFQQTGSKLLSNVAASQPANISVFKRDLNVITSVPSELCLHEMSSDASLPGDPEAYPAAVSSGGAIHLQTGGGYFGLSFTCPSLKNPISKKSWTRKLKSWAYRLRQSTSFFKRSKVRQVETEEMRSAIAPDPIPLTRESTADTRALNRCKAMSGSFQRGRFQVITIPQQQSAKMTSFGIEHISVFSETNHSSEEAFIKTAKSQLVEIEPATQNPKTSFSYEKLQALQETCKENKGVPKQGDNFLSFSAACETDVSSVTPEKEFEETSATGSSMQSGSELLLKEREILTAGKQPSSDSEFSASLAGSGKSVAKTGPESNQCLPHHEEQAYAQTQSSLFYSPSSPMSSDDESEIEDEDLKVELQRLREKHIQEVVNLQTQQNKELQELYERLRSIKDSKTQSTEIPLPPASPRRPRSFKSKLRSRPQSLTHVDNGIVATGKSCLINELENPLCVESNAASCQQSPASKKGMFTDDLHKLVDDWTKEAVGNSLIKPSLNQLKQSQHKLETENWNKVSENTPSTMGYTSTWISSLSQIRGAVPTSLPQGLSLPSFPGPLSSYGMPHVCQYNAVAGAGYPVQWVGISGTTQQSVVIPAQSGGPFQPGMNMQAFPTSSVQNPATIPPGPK

[8] = biological target: Serine-protein kinase ATM (Homo sapiens) (UniProt Q13315); test: Inhibition of recombinant full-length human ATM at 10 uM using GST-cMyc-p53 as substrate measured after 40 mins by ELISA
[9] = biological target: Dual specificity tyrosine-phosphorylation-regulated kinase 1A (Homo sapiens) (UniProt Q13627); test: Inhibition of recombinant full-length human DYRK1A at 10 uM using RRRFRPASPLRGPPK as substrate measured after 40 mins in presence of [gamma33P]ATP by scintillation counting method
[10] = biological target: Muscle, skeletal receptor tyrosine-protein kinase (Homo sapiens) (UniProt O15146); test: Inhibition of recombinant human MuSK (530 to end residues) at 10 uM using myelin basic protein as substrate measured after 40 mins in presence of [gamma33P]ATP by scintillation counting method
Chain of Muscle, skeletal receptor tyrosine-protein kinase (Homo sapiens) (O15146 whole entry): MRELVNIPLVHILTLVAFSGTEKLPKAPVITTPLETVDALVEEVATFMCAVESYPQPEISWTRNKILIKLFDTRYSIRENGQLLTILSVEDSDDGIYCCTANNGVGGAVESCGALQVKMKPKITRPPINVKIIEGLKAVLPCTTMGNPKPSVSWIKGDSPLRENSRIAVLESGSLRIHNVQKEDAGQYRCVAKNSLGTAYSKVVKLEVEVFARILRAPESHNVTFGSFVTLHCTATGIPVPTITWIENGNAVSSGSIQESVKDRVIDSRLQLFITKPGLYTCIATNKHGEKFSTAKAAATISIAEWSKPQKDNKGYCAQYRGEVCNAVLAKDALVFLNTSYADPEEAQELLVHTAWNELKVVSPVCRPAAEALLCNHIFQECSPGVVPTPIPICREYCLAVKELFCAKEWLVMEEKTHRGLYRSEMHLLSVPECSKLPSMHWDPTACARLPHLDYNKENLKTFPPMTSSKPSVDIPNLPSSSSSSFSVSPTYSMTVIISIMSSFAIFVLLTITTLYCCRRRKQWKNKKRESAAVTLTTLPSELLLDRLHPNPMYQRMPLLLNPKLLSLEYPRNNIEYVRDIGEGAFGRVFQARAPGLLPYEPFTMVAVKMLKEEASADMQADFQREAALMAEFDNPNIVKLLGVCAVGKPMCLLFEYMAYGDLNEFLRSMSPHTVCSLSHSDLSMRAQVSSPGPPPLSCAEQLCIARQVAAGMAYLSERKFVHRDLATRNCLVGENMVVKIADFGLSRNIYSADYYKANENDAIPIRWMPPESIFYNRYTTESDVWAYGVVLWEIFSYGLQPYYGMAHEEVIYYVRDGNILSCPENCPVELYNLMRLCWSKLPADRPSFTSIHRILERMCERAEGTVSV

[11] = biological target: Serine/threonine-protein kinase PAK 3 (Homo sapiens) (UniProt O75914); test: Inhibition of recombinant full-length human PAK3 at 10 uM using RRRLSFAEPG as substrate measured after 40 mins in presence of [gamma33P]ATP by scintillation counting method
Chain of Serine/threonine-protein kinase PAK 3 (Homo sapiens) (O75914 whole entry, looked up): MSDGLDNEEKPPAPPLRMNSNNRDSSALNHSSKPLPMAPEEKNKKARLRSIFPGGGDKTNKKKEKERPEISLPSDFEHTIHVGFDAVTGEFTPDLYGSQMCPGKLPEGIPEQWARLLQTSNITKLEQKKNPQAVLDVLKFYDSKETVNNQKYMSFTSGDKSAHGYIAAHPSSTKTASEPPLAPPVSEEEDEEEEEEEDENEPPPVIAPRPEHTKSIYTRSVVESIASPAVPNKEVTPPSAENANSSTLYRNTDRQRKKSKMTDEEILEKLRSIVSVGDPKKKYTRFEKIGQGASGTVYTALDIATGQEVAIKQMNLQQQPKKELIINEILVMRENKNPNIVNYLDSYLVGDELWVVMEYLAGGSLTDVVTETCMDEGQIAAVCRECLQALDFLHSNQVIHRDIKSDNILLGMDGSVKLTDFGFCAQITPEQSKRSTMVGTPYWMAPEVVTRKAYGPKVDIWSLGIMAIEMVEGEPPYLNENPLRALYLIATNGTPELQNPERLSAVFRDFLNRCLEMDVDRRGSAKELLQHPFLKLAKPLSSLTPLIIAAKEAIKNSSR

[12] = biological target: Rhodopsin kinase GRK7 (Homo sapiens) (UniProt Q8WTQ7); test: Inhibition of recombinant full-length human GRK7 at 10 uM using casein as substrate measured after 40 mins in presence of [gamma33P]ATP by scintillation counting method
[13] = biological target: LIM domain kinase 2 (Homo sapiens) (UniProt P53671); test: Inhibition of recombinant human LIMK2 at 10 uM by radiometric method
[14] = biological target: Serine/threonine-protein kinase haspin (Homo sapiens) (UniProt Q8TF76); test: Inhibition of recombinant human haspin (471 to end residues) at 10 uM using RARTLSFAEPG as substrate measured after 40 mins in presence of [gamma33P]ATP by scintillation counting method
[15] = biological target: Serine/threonine-protein kinase TBK1 (Homo sapiens) (UniProt Q9UHD2); test: Inhibition of recombinant full-length human TBK1 at 10 uM using KRRRALS(p)VASLPGL as substrate measured after 40 mins in presence of [gamma33P]ATP by scintillation counting method
Chain of Serine/threonine-protein kinase TBK1 (Homo sapiens) (Q9UHD2 whole entry): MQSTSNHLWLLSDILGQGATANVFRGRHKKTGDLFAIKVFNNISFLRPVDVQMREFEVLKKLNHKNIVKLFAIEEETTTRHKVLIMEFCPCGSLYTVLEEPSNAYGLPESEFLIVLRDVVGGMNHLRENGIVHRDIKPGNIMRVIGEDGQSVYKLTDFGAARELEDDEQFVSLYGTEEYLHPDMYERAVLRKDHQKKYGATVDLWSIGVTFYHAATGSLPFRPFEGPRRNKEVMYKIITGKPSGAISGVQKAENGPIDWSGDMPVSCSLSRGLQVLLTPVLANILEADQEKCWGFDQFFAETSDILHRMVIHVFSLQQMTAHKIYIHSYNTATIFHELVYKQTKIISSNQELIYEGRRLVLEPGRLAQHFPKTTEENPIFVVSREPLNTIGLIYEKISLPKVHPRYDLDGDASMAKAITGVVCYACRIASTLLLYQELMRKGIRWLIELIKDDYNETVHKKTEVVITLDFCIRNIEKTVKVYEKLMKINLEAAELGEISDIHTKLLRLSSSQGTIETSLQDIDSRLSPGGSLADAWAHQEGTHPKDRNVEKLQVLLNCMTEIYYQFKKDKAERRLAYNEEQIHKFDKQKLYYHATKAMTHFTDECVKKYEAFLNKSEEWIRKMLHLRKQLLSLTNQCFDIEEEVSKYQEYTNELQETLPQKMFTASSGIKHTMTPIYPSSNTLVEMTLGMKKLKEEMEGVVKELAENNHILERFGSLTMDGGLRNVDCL

[16] = biological target: Serine/threonine-protein kinase 32C (Homo sapiens) (UniProt Q86UX6); test: Inhibition of recombinant full-length human STK32C at 10 uM using casein as substrate measured after 120 mins in presence of [gamma33P]ATP by scintillation counting method
[17] = system: Tyrosine-protein kinase ABL1 (Homo sapiens), P00519 [H396P]; test: Inhibition of recombinant human ABL H396P mutant (27 to end residues) at 10 uM using EAIYAAPFAKKK as substrate measured after 40 mins in presence of [gamma33P]ATP by scintillation counting method
[18] = biological target: Serine/threonine-protein kinase MRCK gamma (Homo sapiens) (UniProt Q6DT37); test: Inhibition of recombinant human MRCKgamma at 10 uM using KKRNRTLTV as substrate measured after 40 mins in presence of [gamma33P]ATP by scintillation counting method
[19] = biological target: Dual specificity protein kinase CLK3 (Homo sapiens) (UniProt P49761); test: Inhibition of recombinant full-length human CLK3 at 10 uM using ERMRPRKRQGSVRRRV as substrate measured after 40 mins in presence of [gamma33P]ATP by scintillation counting method
[20] = biological target: Bromodomain-containing protein 3 (Homo sapiens) (UniProt Q15059); test: Binding affinity to human partial length BRD3 bromodomain 1 (P24 to E144 residues) expressed in bacterial expression system at 1 uM by BROMOscan assay; summary of the method: as §2
[21] = biological target: Calcium/calmodulin-dependent protein kinase type IV (Homo sapiens) (UniProt Q16566); test: Inhibition of recombinant full-length human CaMK4 at 10 uM using calmodulin as substrate measured after 40 mins in presence of [gamma33P]ATP by scintillation counting method
[22] = biological target: Serine/threonine-protein kinase VRK1 (Homo sapiens) (UniProt Q99986); test: Inhibition of human VRK1 at 10 uM by radiometric method
Chain of Serine/threonine-protein kinase VRK1 (Homo sapiens) (Q99986 whole entry, canonical isoform): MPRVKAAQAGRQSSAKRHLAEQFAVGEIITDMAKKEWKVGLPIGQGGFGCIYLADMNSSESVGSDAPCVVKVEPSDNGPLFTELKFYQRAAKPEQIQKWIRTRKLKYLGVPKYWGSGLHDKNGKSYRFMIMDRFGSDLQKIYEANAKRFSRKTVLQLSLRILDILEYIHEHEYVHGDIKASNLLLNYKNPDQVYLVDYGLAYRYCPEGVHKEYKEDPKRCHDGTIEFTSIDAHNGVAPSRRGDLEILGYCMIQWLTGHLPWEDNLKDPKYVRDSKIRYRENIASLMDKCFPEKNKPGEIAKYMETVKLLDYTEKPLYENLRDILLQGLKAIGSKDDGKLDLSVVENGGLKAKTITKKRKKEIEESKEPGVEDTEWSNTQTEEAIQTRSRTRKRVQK

[23] = biological target: Casein kinase I isoform epsilon (Homo sapiens) (UniProt P49674); test: Inhibition of human CK1epsilon at 10 uM using KRRRALS(p)VASLPGL as substrate measured after 120 mins in presence of [gamma33P]ATP by scintillation counting method; summary of the method: as §1
[24] = biological target: Protein-tyrosine kinase 6 (Homo sapiens) (UniProt Q13882); test: Inhibition of full-length recombinant human BRK at 10 uM using poly(Glu, Tyr) 4:1 as substrate measured after 40 mins in presence of [gamma33P]ATP by scintillation counting method; summary of the method: as §1

CN1C[C@H](Nc2nc3cc[nH]c3c(=O)n2C)C[C@H](c2ccc3c(c2)OCCO3)C1
inactive: inhibition [1] | inhibition [2] | inhibition [3] | inhibition [4] | Activity [5] | inhibition [6] | inhibition (Mus musculus) | inhibition [7] | inhibition [8] | inhibition [9] | inhibition [10] | inhibition [11] | inhibition [12] | inhibition [13] | inhibition [14] | inhibition [15] | inhibition [16] | inhibition [17] | inhibition [18] | inhibition [19] | Activity [20] | inhibition [21] | inhibition [22] | inhibition [23] | inhibition [24]
